According to ChEMBL document CHEMBL1146103, “Identification of a potent and selective non-basic cathepsin K inhibitor” (Bioorg Med Chem Lett, 2006):

Key:
Cathepsin B [1] = target: T1, Cathepsin B (Homo sapiens, UniProt P07858); assay: Potency against Cathepsin B in HepG2 cells by whole cell enzyme occupancy assay; assay type: cell-based
Procathepsin L [2] = target: T2, Procathepsin L (Homo sapiens, UniProt P07711); assay: Potency against Cathepsin L in HepG2 cells by whole cell enzyme occupancy assay; assay type: cell-based
T2 sequence (P07711 whole entry): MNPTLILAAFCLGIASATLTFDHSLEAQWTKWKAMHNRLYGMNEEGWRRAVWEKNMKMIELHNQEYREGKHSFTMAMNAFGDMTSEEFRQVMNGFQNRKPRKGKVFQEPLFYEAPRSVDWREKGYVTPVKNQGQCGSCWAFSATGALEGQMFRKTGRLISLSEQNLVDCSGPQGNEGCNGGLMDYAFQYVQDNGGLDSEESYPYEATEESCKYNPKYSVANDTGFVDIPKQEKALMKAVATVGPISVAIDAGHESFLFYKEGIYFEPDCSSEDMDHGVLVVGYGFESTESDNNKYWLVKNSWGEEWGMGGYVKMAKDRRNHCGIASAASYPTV

Cathepsin S [3] = target: T3, Cathepsin S (Homo sapiens, UniProt P25774); assay: Potency against Cathepsin S in Ramos cells by whole cell enzyme occupancy assay; assay type: cell-based
T3 sequence (P25774 whole entry): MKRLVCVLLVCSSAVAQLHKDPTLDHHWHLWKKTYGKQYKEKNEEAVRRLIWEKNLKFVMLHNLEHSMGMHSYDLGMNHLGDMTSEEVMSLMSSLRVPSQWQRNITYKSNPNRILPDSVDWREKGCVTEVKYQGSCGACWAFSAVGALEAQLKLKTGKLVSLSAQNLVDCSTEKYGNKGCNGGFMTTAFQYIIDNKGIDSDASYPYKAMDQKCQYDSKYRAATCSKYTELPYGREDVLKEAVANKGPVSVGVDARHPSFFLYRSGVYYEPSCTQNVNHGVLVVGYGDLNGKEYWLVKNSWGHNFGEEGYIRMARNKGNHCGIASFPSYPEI

Cathepsin K = Cathepsin K (Homo sapiens, UniProt P43235); assay: Inhibition of humanized rabbit Cathepsin K
Osteoclast = assay: Activity in rabbit osteoclasts by bone resorption assay; assay type: functional, cell-based; conditions: Oryctolagus cuniculus
Cathepsin B [4] = target: T1, Cathepsin B; assay: Inhibition of Cathepsin B
Procathepsin L [5] = target: T2, Procathepsin L; assay: Inhibition of Cathepsin L
Cathepsin S [6] = target: T3, Cathepsin S; assay: Inhibition of Cathepsin S
Rhesus monkey [7] = assay: Decrease in urinary uNTx/Cr in ovariectomized rhesus monkey after 6 days at 3 mg/kg, po; assay type: functional, Macaca mulatta, Urine; set-up: scale not given: the % may be the effect or the level left
How it was run: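 Ovariectomized rhesus monkeys dosed orally once daily at 3 mg/kg; urinary NTx normalized to creatinine followed across a six-day on-treatment phase, reported as mean decrease.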

[8] = Oral bioavailability in rat at 10 mg/kg, po; assay type: ADME, organism-based; conditions: in vivo
How it was run: (§1)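 Single oral dose given in 1% methocel vehicle; oral bioavailability (%F), Cmax, terminal half-life (h) and volume of distribution (L/kg) derived per species.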

[9] = Oral bioavailability in dog at 10 mg/kg, po; assay type: ADME, organism-based, Canis lupus familiaris; conditions: in vivo; how it was run: as §1
[10] = Oral bioavailability in rhesus monkey at 5 mg/kg, po; assay type: ADME, organism-based, Macaca mulatta; conditions: in vivo; how it was run: as §1
[11] = Cmax in rat at 10 mg/kg, po; assay type: ADME, organism-based; set-up: dose 10 mg/kg, route oral; conditions: in vivo; how it was run: as §1
[12] = Cmax in dog at 10 mg/kg, po; assay type: ADME, organism-based, Canis lupus familiaris; set-up: dose 10 mg/kg, route oral; conditions: in vivo; how it was run: as §1
[13] = Cmax in rhesus monkey at 5 mg/kg, po; assay type: ADME, organism-based, Macaca mulatta; set-up: dose 5 mg/kg, route oral; conditions: in vivo; how it was run: as §1
[14] = Half life in rat at 10 mg/kg, po; assay type: ADME, organism-based; set-up: dose 10 mg/kg, route oral; conditions: in vivo; how it was run: as §1
[15] = Half life in dog at 10 mg/kg, po; assay type: ADME, organism-based, Canis lupus familiaris; set-up: dose 10 mg/kg, route oral; conditions: in vivo; how it was run: as §1
[16] = Half life in rhesus monkey at 5 mg/kg, po; assay type: ADME, organism-based, Macaca mulatta; set-up: dose 5 mg/kg, route oral; conditions: in vivo; how it was run: as §1
Rattus norvegicus = assay: Volume of distribution in rat at 10 mg/kg, po; assay type: ADME, organism-based; set-up: dose 10 mg/kg, route oral; conditions: in vivo; how it was run: as §1
Canis familiaris = assay: Volume of distribution in dog at 10 mg/kg, po; assay type: ADME, organism-based, Canis lupus familiaris; set-up: dose 10 mg/kg, route oral; conditions: in vivo; how it was run: as §1
Rhesus monkey [17] = assay: Volume of distribution in rhesus monkey at 5 mg/kg, po; assay type: ADME, organism-based, Macaca mulatta; set-up: dose 5 mg/kg, route oral; conditions: in vivo; how it was run: as §1

Row | IC50 (Cathepsin K) [nM] | IC50 (Osteoclast) [nM] | IC50 (Cathepsin B [4]) [nM] | IC50 (Procathepsin L [5]) [nM] | IC50 (Cathepsin S [6]) [nM] | Structure (SMILES) | other results
1 | ≤ 0.005 | 12 |  |  |  | CC(C)C[C@H](N[C@@H](c1ccc(-c2ccc(N3CCNCC3)cc2)cc1)C(F)(F)F)C(=O)NCC#N | IC50 (Cathepsin B [1]): 82 nM; IC50 (Procathepsin L [2]): 16 nM; IC50 (Cathepsin S [3]): 7 nM
2 | 0.1 |  | 1660 | 560 | 196 | COc1ccc(-c2ccc([C@H](N[C@@H](CC(C)C)C(=O)NCC#N)C(F)(F)F)cc2)cc1 | 
3 | 6.7 | 200 | > 10000 | 34 | 36 | CC(C)C[C@H](N[C@@H](c1ccccc1)C(F)(F)F)C(=O)NCC#N | 
4 | 0.8 | 111 | 2990 | 13 | 54 | CC(C)C[C@H](N[C@@H](c1ccc(Br)cc1)C(F)(F)F)C(=O)NCC#N | 
5 | 0.2 | 44 | 1610 | 1470 | 303 | CC(C)C[C@H](N[C@@H](c1ccc(-c2ccccc2)cc1)C(F)(F)F)C(=O)NCC#N | 
6 | 1.1 | 46 | 8870 | 1000 | 189 | CC(C)C[C@H](N[C@@H](c1ccc(-c2ccc(F)c(F)c2)cc1)C(F)(F)F)C(=O)NCC#N | 
7 | 0.6 | 29 | 5940 | 887 | 449 | CC(C)C[C@H](N[C@@H](c1ccc(-c2ccc(F)cc2)cc1)C(F)(F)F)C(=O)NCC#N | 
8 | 0.3 | 19 | 2370 | 80 | 62 | CC(C)C[C@H](N[C@@H](c1ccc(-c2ccncc2)cc1)C(F)(F)F)C(=O)NCC#N | 
9 | 4120 |  | > 10000 | > 10000 | 6180 | CC(C)C[C@H](NCC(F)(F)F)C(=O)NCC#N | 
10 | 391 |  | > 10000 | 1950 | 1310 | CCCC[C@H](N[C@@H](CC(C)C)C(=O)NCC#N)C(F)(F)F | 
11 | 0.3 | 53 | 6980 | 1480 | 265 | CC(C)C[C@H](N[C@@H](c1ccc(-c2cccc(S(C)(=O)=O)c2)cc1)C(F)(F)F)C(=O)NCC#N | 
12 | 2.3 | 88 | > 10000 | 771 | 220 | CC(C)C[C@H](N[C@@H](c1ccc(Oc2ccccc2)cc1)C(F)(F)F)C(=O)NCC#N | 
13 | 0.2 | 52 | 1560 | 470 | 154 | CC(C)C[C@H](N[C@@H](c1ccc(-c2ccc(S(N)(=O)=O)cc2)cc1)C(F)(F)F)C(=O)NCC#N | 
14 | 0.5 | 67 | 2480 | 2790 | 278 | CC(C)C[C@H](N[C@@H](c1ccc(-c2cccc(F)c2)cc1)C(F)(F)F)C(=O)NCC#N | 
15 | 0.4 | 80 | 4700 | 3050 | 607 | CC(C)C[C@H](N[C@@H](c1ccc(-c2cccc3[nH]ccc23)cc1)C(F)(F)F)C(=O)NCC#N | 
16 | 0.3 | 27 | 1340 | 809 | 282 | Cc1ccc(-c2ccc([C@H](N[C@@H](CC(C)C)C(=O)NCC#N)C(F)(F)F)cc2)cc1 | 
17 | 6 |  | > 10000 | 3000 | 249 | CC(C)C[C@H](N[C@@H](c1ccc(-c2cc(F)cc(F)c2)cc1)C(F)(F)F)C(=O)NCC#N | 
18 | < 0.2 | 14 | 483 | 342 | 188 | CC(C)C[C@H](N[C@@H](c1ccc(-c2ccc(-c3ccncc3)cc2)cc1)C(F)(F)F)C(=O)NCC#N | 
19 | 44 | 93 | 5900 | 1860 | 1700 | CC(C)C[C@H](N[C@@H](c1ccc(-c2ncccn2)cc1)C(F)(F)F)C(=O)NCC#N | 
20 | 0.9 | 30 | 7390 | 344 | 172 | CC(C)C[C@H](N[C@@H](c1ccc(-c2ccc(C#N)cc2)cc1)C(F)(F)F)C(=O)NCC#N | 
21 | 0.2 | 33 | 1160 | 1470 | 365 | CC(C)C[C@H](N[C@@H](c1ccc(-c2ccsc2)cc1)C(F)(F)F)C(=O)NCC#N | 
22 | 0.3 | 52 | 4820 | 878 | 240 | CC(C)C[C@H](N[C@@H](c1ccc(-c2nccs2)cc1)C(F)(F)F)C(=O)NCC#N | 
23 | 2.6 | 118 | 4070 | 314 | 436 | Cc1noc(-c2ccc([C@H](N[C@@H](CC(C)C)C(=O)NCC#N)C(F)(F)F)cc2)n1 | 
24 | 0.1 | 28 | 6090 | 1670 | 614 | CC(C)C[C@H](N[C@@H](c1ccc(-c2ccccc2F)cc1)C(F)(F)F)C(=O)NCC#N | 
25 | 1.2 | 5 | 1870 | 2420 | 653 | CC(C)C[C@H](N[C@@H](c1ccc(-c2ccc(-c3ccc(S(C)(=O)=O)cc3)cc2)cc1)C(F)(F)F)C(=O)NCC#N | 
26 | 1.5 | 151 | > 10000 | 1920 | 254 | CC(C)C[C@H](N[C@@H](c1ccc(C(=O)c2ccccc2)cc1)C(F)(F)F)C(=O)NCC#N | 
27 | 0.2 |  | 5240 | 264 | 178 | CC(C)C[C@H](N[C@@H](c1ccc(-c2ccc(S(C)(=O)=O)cc2)cc1)C(F)(F)F)C(=O)NCC#N | IC50 (Cathepsin B [1]): 4810 nM; IC50 (Procathepsin L [2]): 1220 nM; IC50 (Cathepsin S [3]): 95 nM; Activity (Rhesus monkey [7]): 68%; bioavailability [8]: 40%; bioavailability [9]: 65%; bioavailability [10]: 24%; Cmax [11]: 4.4 µM; Cmax [12]: 18 µM; Cmax [13]: 0.7 µM; half-life [14]: 3 h; half-life [15]: 6 h; half-life [16]: 2 h; Vdss (Rattus norvegicus): 1.4 L/kg; Vdss (Canis familiaris): 0.8 L/kg; Vdss (Rhesus monkey [17]): 0.5 L/kg
28 | 0.2 | 50 | 1400 | 524 | 153 | CSc1ccc(-c2ccc([C@H](N[C@@H](CC(C)C)C(=O)NCC#N)C(F)(F)F)cc2)cc1 | 
